Only some compounds are listed: those with a hit (about 3.5% of all), similar ones and a draw of the others.
MrgX1 agonist = agonists of human MrgX1 receptor, primary screen, HEK293 cells, Fluo-4 calcium flux. Fluo-4 calcium fluorescence, agonist mode; stronger effect = higher value. B-score at 10 µM. 310,000 tested, 0.44% active. AID 588627, 2011;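 active = calcium response B-score plate-corrected fluorescence ratio at least 3 library SD, with starting fluorescence B-score inside 5 SD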
Target sequence (Q96LB2 whole entry, looked up): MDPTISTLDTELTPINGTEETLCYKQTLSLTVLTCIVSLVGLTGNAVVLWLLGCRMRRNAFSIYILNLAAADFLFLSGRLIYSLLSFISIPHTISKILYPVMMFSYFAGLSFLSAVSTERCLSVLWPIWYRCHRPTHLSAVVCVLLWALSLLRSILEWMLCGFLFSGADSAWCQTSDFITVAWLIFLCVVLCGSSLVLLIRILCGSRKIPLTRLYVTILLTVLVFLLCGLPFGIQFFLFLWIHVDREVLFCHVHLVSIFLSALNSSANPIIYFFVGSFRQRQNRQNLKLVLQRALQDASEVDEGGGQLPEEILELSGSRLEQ
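Test system: HEK293 cells stably expressing human MrgX1 receptor; Input: fifteen thousand cells per well; Dosing: compound delivered in addition one of three; Schedule: overnight seeding, then 1 h dark dye loading; Technique: Fluo-4 NW calcium fluorescence; Measure: B-scored fluorescence response ratio; Controls: positive and negative controls per plate.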
MrgX1 antag = antagonists of human MrgX1 receptor, primary screen, HEK293 cells, Fluo-4 calcium flux; Mas-related G-protein coupled receptor member X1 (Homo sapiens), Q96LB2; BAM8-22 antagonism; stronger effect = lower value; B-score at 10 µM; 310,000 tested, 1.3% active;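 active = calcium-response B-score plate-corrected more than 3 library SD below zero, starting fluorescence within 5 deviations, no agonist response on first addition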;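 note: peak minus trough fluorescence over baseline after final BAM8-22 challenge near maximal dose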
RGS4 act = RGS4 potentiators or activators, primary screen, cell-based, HEK293 M3R inducible RGS4, calcium flux. carbachol calcium flux Fluo4; stronger effect = lower value. B-score at 10 µM. 310,000 tested, 0.92% active. AID 463111, 2010;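 active = B-score of the integrated calcium signal more than 4 SD below the library mean, with starting fluorescence not abnormally high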;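 note: negative B-score means reduced calcium response which marks RGS4 activation or potentiation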
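Detection: kinetic calcium fluorescence imaging with Fluo4-AM dye, 2 µM / Material: HEK293 cells with stable M3R and inducible RGS4 / Schedule: recording 10 s baseline at 1 Hz, 100 s post-agonist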
RGS4 inh = RGS4 inhibitors, primary screen, cell-based, HEK293 M3R inducible RGS4, calcium flux. Fluo-4 calcium flux; stronger effect = higher value; triggered by carbachol at its EC20. 310,000 tested, 0.45% active. B-score at 10 µM;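 active = B-score, a plate-corrected calcium signal, over three deviations above library mean, with baseline fluorescence within five deviations of library mean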;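 note: RGS4 expression induced by doxycycline in cells with stable M3 receptor; B-score is computed from the integrated fluorescence ratio over baseline after carbachol; higher B-score means a larger calcium signal and so more RGS4 inhibition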
Target sequence (P49798 whole entry, looked up): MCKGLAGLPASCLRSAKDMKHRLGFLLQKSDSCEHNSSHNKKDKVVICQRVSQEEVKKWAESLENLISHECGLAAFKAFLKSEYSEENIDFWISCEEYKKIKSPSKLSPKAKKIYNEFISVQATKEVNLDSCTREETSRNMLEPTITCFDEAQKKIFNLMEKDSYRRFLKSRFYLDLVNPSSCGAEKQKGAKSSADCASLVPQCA
MrgX1 PAM = positive allosteric modulators of MrgX1, primary screen, HEK293 cells, Fluo-4 calcium flux | Mas-related G-protein coupled receptor member X1 (Homo sapiens), Q96LB2 | FDSS; stronger effect = higher value | B-score at 10 µM | 310,000 tested, 0.63% active | AID 588675, 2011;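 active = plate-corrected calcium response at least 3 library SD above typical, normal starting fluorescence, not activating the receptor alone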;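 note: compound read alongside a low EC10 to EC30 dose of BAM8-22 agonist; peak minus trough fluorescence over baseline measured at the second addition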
RGS4 inh valid = enhanced carbachol calcium response, M3R/RGS4 cells, RGS4 inhibitor project, cell-based, validation screen, HEK293 M3R/RGS4, calcium flux. shares compounds with RGS4 inh. carbachol calcium Fluo-4 fluorescence; carbachol added at its EC20; 0 = buffer wells, 100 = carbachol control. calcium response, % at 10 µM. 1,700 tested, 65% active. AID 492999, 2010;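 active = duplicate-averaged calcium response above the buffer-only control mean plus 5 SD of those controls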;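 note: integrated fluorescence ratio F max minus min over baseline F0; higher response in RGS4-induced cells means RGS4 inhibition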
RGS4 uninduced = carbachol calcium response in non-induced M3R cells, confirmation, counter-screen for RGS4 inhibitor project, cell-based, HEK293 M3R; 1,900 tested, 20% active; shares compounds with RGS4 inh; carbachol calcium Fluo-4; submaximal (EC20) carbachol stimulus; buffer wells 0%, carbachol control wells 100%; activity (percent), % at 10 µM; call rule not given here;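 note: RGS4 induction absent so cells express M3R without RGS4; higher means more calcium signal and flags a non-specific hit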
RGS4 inh ctr2 = second RGS4 inhibitor counter-screen in uninduced cells lacking carbachol; shares compounds with RGS4 inh; HEK293 M3R/RGS4 non-induced, Fluo-4 calcium, no carbachol; normalised: buffer wells 0%, carbachol wells 100%; calcium response (agonist-mode artifact), % at 10 µM; 1,900 tested, 22% active;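 active = duplicate-averaged calcium rise in uninduced cells above buffer wells' mean plus 5 SD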
Each line names hits and unclear results; the compound was inactive in the other large screens (follow-up assays come after a bar, where shown).

CCOC(=O)C1CCN(C(c2cc3ccc(C)c(C)c3[nH]c2=O)c2nnnn2C2CCCCC2)CC1 (stereo not given)	none | RGS4 inh valid inactive | RGS4 uninduced inactive | RGS4 inh ctr2 19.0%
O=c1[nH]c(=S)[nH]cc1Oc1ccc(Cl)cc1Cl	none (no result: MrgX1 agonist, MrgX1 antag, MrgX1 PAM)
O=C(CCC1CCCNC1)c1ccccc1 (stereo not given)	none
Clc1ccc2[nH]c3c(c2c1)CCc1cn[nH]c1-3	RGS4 inh 11.1 | RGS4 inh valid 75.0% | RGS4 uninduced 40.5% | RGS4 inh ctr2 27.0%
Cc1ccc(Cl)cc1N1CCN(S(=O)(=O)c2ccc3c(c2)CC(=O)N3C)CC1	none
Nn1c(=O)[nH]c2c([nH]c3ccccc32)c1=O	RGS4 inh 5.9 | RGS4 inh valid inactive | RGS4 uninduced inactive | RGS4 inh ctr2 inactive
Cc1onc(NC(=O)c2ccc(Cl)cc2Cl)c1Br	none
O=C(O)CCCN1C(=O)/C(=C/c2ccc(-c3nc4ccccc4s3)o2)SC1=S	RGS4 act -9.2, RGS4 inh 22 | RGS4 inh valid 8.0% | RGS4 uninduced inactive | RGS4 inh ctr2 389%
COc1ccccc1NC(=S)N/N=C/c1cccc(C)c1	none
CSc1sc(C(=O)Nc2ccc(F)cc2F)c2c1C=CCC2	none
CCN(CC)c1nc(N)c2c(N)nc3c(c2c1C#N)CC(c1ccccc1)O3 (stereo not given)	RGS4 inh 5.3 | RGS4 inh valid 18% | RGS4 uninduced inactive | RGS4 inh ctr2 inactive
N#Cc1c(NC(=O)C2CC=CCC2C(=O)O)sc2c1CCCCCC2 (stereo not given)	RGS4 inh 5.03 | RGS4 inh valid 19.5% | RGS4 uninduced inactive | RGS4 inh ctr2 inactive
O=C(CC(C(=O)NCc1ccccc1)c1nc2ccccc2c(=O)[nH]1)NCc1ccccc1 (stereo not given)	none
COC(=O)C1CC(c2c(OC)cc(OC)cc2OC)=NO1 (stereo not given)	none
O=C(CSc1nnc(SCc2ccccc2)s1)N/N=C/c1c[nH]c2ccccc12	none (no result: MrgX1 agonist, MrgX1 antag, MrgX1 PAM) | RGS4 inh valid inactive | RGS4 uninduced inactive | RGS4 inh ctr2 inactive
O=C(O)CCCCCN1C(=O)/C(=C\c2ccc(-c3ccc(Cl)cc3)o2)SC1=S	RGS4 act -11, RGS4 inh 36 | RGS4 inh valid 44% | RGS4 uninduced inactive | RGS4 inh ctr2 48%
O=C1S/C(=C\c2ccc(O)c([N+](=O)[O-])c2)C(=O)N1Cc1cccc([N+](=O)[O-])c1	none
C=CCNC(=O)/C(C#N)=C/c1ccc(OS(=O)(=O)c2ccc(C)cc2)c(OC)c1	RGS4 inh 4.8 | RGS4 inh valid 14% | RGS4 uninduced inactive | RGS4 inh ctr2 inactive
O=C(Nc1ccc(Br)cc1)c1cccc(S(=O)(=O)Nc2cnc3ccccc3c2)c1	RGS4 inh 5.9 | RGS4 inh valid 16% | RGS4 uninduced inactive | RGS4 inh ctr2 inactive
O=C(Nc1cccnc1Cl)c1ccc(Cl)cc1	none
CCc1ccc(NC(=O)C(C)n2nc(C)c([N+](=O)[O-])c2C)cc1 (stereo not given)	none
CCOc1ccc(C(=O)CCN2CCCCCC2)cc1	RGS4 inh 11 | RGS4 inh valid inactive | RGS4 uninduced inactive | RGS4 inh ctr2 20%
CCC(Sc1nc2cc(OC)c(OC)cc2c(=O)n1CCc1ccc(OC)c(OC)c1)C(=O)NCCOC (stereo not given)	none
N#C/C(=C\c1cccc(Br)c1)C(=O)N1CCCCC1	RGS4 inh 6.46 | RGS4 inh valid 25.0% | RGS4 uninduced inactive | RGS4 inh ctr2 inactive
Cc1ccc(S(C)(=O)=N/C=C2\C(=O)c3sccc3N(C)S2(=O)=O)cc1 (stereo not given)	RGS4 inh 6.42 | RGS4 inh valid 7.5% | RGS4 uninduced inactive | RGS4 inh ctr2 inactive
Cc1cccc2cc(C(c3nnnn3C(C)(C)C)N(Cc3ccco3)CC3CCCO3)c(=O)[nH]c12 (stereo not given)	none | RGS4 inh valid inactive | RGS4 uninduced inactive | RGS4 inh ctr2 inactive
O=C1NN(c2cccc(Br)c2)C(=O)/C1=C\c1ccc(O)cc1	none | RGS4 uninduced 31% | RGS4 inh ctr2 inactive
O=C(c1cn(-c2ccccc2)nc1-c1cccnc1)N1CCCC(C(F)(F)F)C1 (stereo not given)	none
Cc1cc(C)c2nc(NNC(=O)c3ccc(S(=O)(=O)N4CC(C)CC(C)C4)cc3)sc2c1 (stereo not given)	none | RGS4 uninduced inactive | RGS4 inh ctr2 inactive
O=C(Nc1ccccc1)N1CCC(c2ccccc2)C1 (stereo not given)	none
COCC(C)NS(=O)(=O)c1ccc(NC(=O)c2ccccn2)cc1 (stereo not given)	none
O=C(CCS(=O)(=O)c1ccc(F)cc1)Nc1nc(-c2ccncc2)cs1	none
Cc1ccc(N=Cc2sc(O)c3ccccc23)c(C)c1	none
Cc1ccc(S(=O)(=O)N2[C@@H](c3ccccc3)C(C(=O)O)=CC[C@H]2c2cccc(C)c2)cc1	none (no result: RGS4 act, RGS4 inh)
OCC1OC(n2cnc3c(NCCc4ccccc4)ncnc32)C(O)C1O (stereo not given)	RGS4 inh 6.4 | RGS4 inh valid 29% | RGS4 uninduced 68% | RGS4 inh ctr2 inactive
CCC1(CC)Cc2ccccc2-c2nc(NCCO)[nH]c(=O)c21	RGS4 inh 26 | RGS4 inh valid 101% | RGS4 uninduced 84% | RGS4 inh ctr2 inactive
O=[N+]([O-])c1cc(Cl)cc(/C=N/NC(=S)Nc2ccc(S(=O)(=O)N3CCOCC3)cc2)c1O	none | RGS4 inh valid inactive | RGS4 uninduced inactive | RGS4 inh ctr2 inactive
c1ccc(CNc2ncnc3c2cnn3-c2ccccc2)cc1	none
CC(=O)C1=NOC(CNc2ncc(C(F)(F)F)cc2Cl)C1 (stereo not given)	none | RGS4 uninduced inactive | RGS4 inh ctr2 inactive
COc1cc(/C=C/C(=O)c2ccc(O)cc2)ccc1OCC#N	RGS4 inh 4.67 | RGS4 inh valid 10.5% | RGS4 uninduced inactive | RGS4 inh ctr2 inactive
Cc1nn2c(-c3ccc(F)cc3)ccnc2c1Br	none | RGS4 uninduced inactive | RGS4 inh ctr2 inactive
N#C/C(=C\c1cccc([N+](=O)[O-])c1)c1nnc2n1CCCCC2	RGS4 inh 6.1 | RGS4 inh valid 16% | RGS4 uninduced inactive | RGS4 inh ctr2 inactive
CCCCCCOc1ccc(/C(C)=N/NC2=NCCN2)cc1[N+](=O)[O-]	none

Compound activity from PubChem.
